STK33 inh: human STK33 kinase inhibition; purified STK33, MBP phosphorylation, ADP-Glo luminescence; inhibition, % at 10 µM; AID 2661; Q9BYT3; actives 0.073% (n = 320,000);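 active = inhibition at or above 25%, using the most active replicate where run in duplicate; inactive = inhibition below 25%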
CDK5 inh: inhibitors of human CDK5/p35 kinase | Recombinant CDK5/p35, ADP-Glo luminescence, 60 min | AID 488839 | actives 0.01% (n = 330,000) | inhibition, % at 10 µM;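 active = highest replicate inhibition of at least 50% and at least 75% of replicates reaching 50%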;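 note: plate controls were DMSO neutral control for no effect and GW8510 at 10 µM for full effect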
GSK3B inh: human GSK3beta kinase inhibition. activity score (negative = inhibition), % at 10 µM. P49841. GST-GSK3beta kinase, ADP-Glo luminescence, 60 min; active compounds read low. actives 0.038% (n = 300,000). AID 2097;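 active = more than half of replicate wells score below -50%, meaning over 50% inhibition versus plate controls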;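 note: 0% = median DMSO wells and -100% = median GW8510 positive control wells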
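Test system: GST-fused GSK3beta enzyme, cell-free | Quantity: 1.6 ng GST-GSK3beta enzyme per well | Reagent: 25 µM ATP with peptide substrate | Schedule: 60 min enzyme reaction, room temperature | Signal: Luminescent ADP-Glo measurement of ADP formed | Read-out basis: Score relative to plate controls | Control set: DMSO and 20 µM GW8510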
INS-1E GSIS act: GLuc luminescence reporter in INS-1E cells, primary screen for activators of glucose-dependent secretion of insulin; INS-1E GLuc reporter insulin secretion, 2-3 h; activation, % at 16.6 µM; actives 0.61% (n = 370,000); AID 743287;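 active = lowest replicate activation of at least 40%, so every replicate reaches that level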;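 note: 0% = median of neutral control wells and 100% = median of IBMX positive control wells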
Env fusion inh: inhibitors of HIV Env-mediated cell fusion | HeLa-JRFL Env/CEM21 cell fusion, luciferase | inhibition, % at 12.3 µM | actives 1.1% (n = 360,000) | AID 651610;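 active = mean replicate inhibition score of at least 50 and every replicate individually at or above 50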;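 note: 0% = plate neutral controls and 100% = maraviroc near 300 nM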
GSK3A inh: inhibitors of human GSK-3 alpha kinase; ADP-Glo luminescence, 60 min; inhibition, % at 10 µM; actives 0.1% (n = 320,000); AID 2650;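 active = more than half of replicates show inhibition above 20%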;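 note: GST-tagged GSK-3 alpha with peptide substrate and 25 µM ATP; 0% = DMSO neutral wells and 100% = GW8510 positive control wells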
Target sequence (P49840 whole entry, looked up): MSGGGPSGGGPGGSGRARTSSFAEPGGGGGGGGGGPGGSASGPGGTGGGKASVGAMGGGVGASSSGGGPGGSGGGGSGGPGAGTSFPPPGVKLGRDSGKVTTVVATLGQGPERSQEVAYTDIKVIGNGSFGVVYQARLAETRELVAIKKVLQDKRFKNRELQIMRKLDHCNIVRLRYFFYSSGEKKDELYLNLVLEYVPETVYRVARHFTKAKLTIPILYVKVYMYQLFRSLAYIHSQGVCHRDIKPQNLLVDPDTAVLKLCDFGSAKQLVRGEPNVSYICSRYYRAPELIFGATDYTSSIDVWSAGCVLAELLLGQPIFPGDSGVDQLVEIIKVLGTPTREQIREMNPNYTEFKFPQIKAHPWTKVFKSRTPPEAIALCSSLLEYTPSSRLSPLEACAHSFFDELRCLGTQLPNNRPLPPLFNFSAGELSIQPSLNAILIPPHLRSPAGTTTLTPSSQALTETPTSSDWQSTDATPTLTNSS
Numbers without * were called inactive; nt = no result shown; ! = not confirmed by another sample; [ ] = remark or other dose. Shown are actives, neighbours in structure and some others; about 1.4% of the full set was active somewhere.

SMILES	STK33 inh	CDK5 inh	GSK3B inh	INS-1E GSIS act	Env fusion inh	GSK3A inh
O=C(O)C(Cc1ccc(O)cc1)N1C(=O)c2ccccc2C1=O (configuration not stated)	-1	0	0	48*	-3	0
CCC(C)(C)c1ccc(OCCCC[n+]2cccc(C)c2)c(C(C)(C)CC)c1	nt	1	0	185*	129*	nt
Cc1nnc(SCC(=O)N2c3ccccc3C(C)(c3ccccc3)CC2(C)C)s1 (configuration not stated)	-2	-3	1	-22	62*	-6
Cc1cccc(N(C)c2cc(-c3ccc(F)cc3)nc3ccnn23)c1	nt	nt	nt	nt	63*	nt
COc1ccc(CN(C)C[C@H]2OCCCC[C@@H](C)Oc3ccc(NC(=O)Nc4c(C)noc4C)cc3C(=O)N([C@@H](C)CO)C[C@H]2C)cc1	nt	nt	nt	6	-37[16.7 µM]	nt
O=C(N/N=C\c1ccc(CNS(=O)(=O)c2ccccc2)o1)C(=O)Nc1ccc(F)cc1	-1	0	4	16	-15	3
COc1ccc(NC(=O)Nc2ccc3c(c2)CC(=O)N([C@@H](C)CO)C[C@H](C)[C@H](CN(C)Cc2ccccc2)O3)cc1	nt	nt	nt	-6	20[16.7 µM]	nt
CO[C@@H]1CN(C)C(=O)c2ccc(NC(=O)c3ccccc3F)cc2OC[C@@H](C)N(C(=O)c2ccccc2F)C[C@H]1C	nt	nt	nt	-25	nt	nt
C[C@H]1CN([C@@H](C)CO)C(=O)c2cc(NC(=O)Cc3ccccc3)ccc2O[C@@H]1CN(C)CC1CC1	nt	nt	nt	12	nt	nt
O=[N+]([O-])c1cccc(COc2cccc(CN3CCOCC3)c2)c1	nt	1	nt	9	9	nt
CC(Nc1nc(-c2ccc(F)cc2)cs1)c1nc2cc(Cl)c(N3CCCCC3)cc2n1CCCO (configuration not stated)	-1	1	3	8	78*	3
Cc1ccc(S(=O)(=O)N(C)C[C@H]2Oc3cc(-c4cccc(F)c4)ccc3S(=O)(=O)N([C@H](C)CO)C[C@H]2C)cc1	nt	nt	nt	6	64*[16.7 µM]	nt
Cc1cc(C)nc(Nc2nc(C(N)CCc3ccccc3)cs2)n1 (configuration not stated)	nt	nt	nt	-13	74*	nt
CC(=O)c1nn(-c2ccc(Br)cc2)cc1C(=O)c1ccccc1	-1	-2	2	54*	-116	-1
COc1ccc(/C(=C/c2ccc(OC(F)F)c(OC)c2)C(=O)O)cc1OC	-1	-1	-23	75*	-8	-2
O=C(CSc1nccc(-c2cccs2)n1)Nc1cccc(Cl)c1	0	0	-6	-13	5	-1
COc1cc(CN2C[C@@H]3N[C@H](C2)C3c2ccc(/C=C/c3ccccc3)cc2)cc(OC)c1 (some centres not stated)	nt	nt	nt	84*!	nt	nt
CN1C(=O)c2cc(NC(=O)c3ccccc3)ccc2OC[C@H]2O[C@@H](CC(=O)O)CC[C@H]21	nt	nt	nt	-3	13[16.7 µM]	nt
CC(C)N1C(=O)c2ccccc2NC(=O)C1C(=O)NCc1ccccc1 (configuration not stated)	nt	nt	nt	-7	59*	nt
C=C(C)C(=O)Nc1nnc(-c2cccs2)s1	-2	0	-10	118*	7	-1
CCOC(=O)C1(C)C=C(Nc2ccc(O)cc2)C(=O)N1c1ccc(O)cc1 (configuration not stated)	-1	1	0	-12	15	0
Cc1ccc2c(c1)/C(=C/c1ccco1)C(=O)N2	32*	2	-3	7	-19	-1
O=C(Nc1cccc(Cl)c1)Nc1nc(-c2ccc(Cl)cc2)cs1	1	0	2	128*	nt	-5
C[C@@H]1CN([C@H](C)CO)S(=O)(=O)c2ccc(-c3cccc(C#N)c3)cc2O[C@H]1CN(C)C(=O)c1ccncc1	nt	nt	nt	4	-10[16.7 µM]	nt
CC1(Cc2cc(Cl)ccc2C(F)(F)F)C(=O)Nc2ccc(S(=O)(=O)NC3CCCCC3)cc21 (configuration not stated)	nt	nt	nt	nt	16	nt
SMILES	STK33 inh	CDK5 inh	GSK3B inh	INS-1E GSIS act	Env fusion inh	GSK3A inh
CC(C)(C)OC(=O)N(CCc1ccccc1)Cc1cccc(OCc2cccc(NC(=O)c3ccccc3)c2)c1	nt	1	nt	6	66*	nt
C[C@H](NC(=O)[C@H]1[C@H](CO)[C@H]2Cn3c(ccc(C4=CCCCC4)c3=O)[C@@H]1N2)c1ccccc1	nt	nt	nt	4	nt	nt
COc1ccc(-c2cc(=O)oc3c(C)c(O)ccc23)cc1	-1	0	-34	14	72*	-2
C=CCc1c(Cl)nc(C)nc1NCc1ccccc1	-2	-1	-4	-5	59*	-1
Cc1ccc2c(c1)nnn2C1CCN(S(=O)(=O)c2ccc(C(=O)O)cc2)CC1	-1	-1	3	11	-1	0
O=C(NNc1ccccn1)C(c1ccccc1)c1ccccc1	1	-1	0	-5	-3	nt
C/C=C/c1ccc2c(c1)O[C@@H](CN(C)C(=O)C1CC1)[C@H](C)CN([C@@H](C)CO)S2(=O)=O	nt	nt	nt	-3	3[16.7 µM]	nt
Cc1ccc(OCC(=O)NC(=S)Nc2cccc(NC(=O)c3ccc(Cl)cc3Cl)c2)cc1	0	0	1	-3	11	0
COc1ccc(-c2c(-c3cc(OC)cc(OC)c3)n(C)c3ccc(-c4ccc5c(c4)OCCO5)cc23)cc1	0	0	nt	-1	56*	-3
COc1ccc(C(CCNCc2ccc(OC(C)C)cc2)C(C)C)cc1 (configuration not stated)	-3	nt	-8	-27	25	2
COc1ccc(CCC(C)NC(=O)CCc2ccccc2)c(OC)c1 (configuration not stated)	-1	1	0	-21	3	-2
CCOc1ncccc1C(=O)OCC(=O)c1cccs1	-2	1	0	50*	nt	2
O=C(C[C@H]1C[C@@H]2c3cc(NC(=O)c4cccnc4)ccc3O[C@@H]2[C@@H](CO)O1)NCc1ccncc1	nt	nt	nt	3	nt	nt
CCOC(=O)c1oc2ccccc2c1COC(=O)CNC(=O)c1ccco1	-1	2	5	6	-9	-3
C[C@H]1CN([C@@H](C)CO)C(=O)c2ccccc2-c2ccccc2CO[C@@H]1CN(C)Cc1cccc(C(F)(F)F)c1	nt	nt	nt	56*	nt	nt
COc1ccc(CC(N)c2csc(NC(=O)Nc3ccccc3C(C)C)n2)cc1 (configuration not stated)	nt	nt	nt	-30	12	nt
Cn1c(NCCCN2CCOCC2)nc2c1c(=O)n(Cc1ccc(Cl)cc1Cl)c(=O)n2C	0	-10	-3	nt	63*	0
CCN(CC)c1nc(N)c([N+](=O)[O-])c(NCCO)n1	1	nt	-8	85*	12	2
C[C@H](CO)N1C[C@H](C)[C@@H](CN(C)C(=O)Nc2ccc3c(c2)OCO3)Oc2ccc(NC(=O)Nc3ccc(F)cc3)cc2CC1=O	nt	nt	nt	4	-7[16.7 µM]	nt
Cc1cc(C)nc(Nc2nc(C(N)c3ccccc3)cs2)n1 (configuration not stated)	nt	nt	nt	6	-32	nt

Screening results: PubChem, Broad Institute
